Here are results for three compounds from paper PMC4698184 (Antiviral Research, 2015).

For data set [1], the system named is EV-D68. Description: Cell-based inhibition assay. Conditions: Enterovirus D, EVD68, WI-38, read-out: EC50 EV-D68. The method in brief: (§1)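 WI-38 cells, confluent or semi-confluent, at 37 °C were infected at MOI 0.05 for 1 h. Inoculum was then replaced with medium containing test compound (up to 100 μM) or DMSO (<0.1%). Cells were incubated up to 168 h, until 80–90% CPE. Virus yield was titrated by TCID50 (Reed–Muench), and EC50 was derived by curve fitting.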

Data set [2] has as its system HRV1B. Description: Cell-based inhibition assay. Conditions: Human rhinovirus sp., WI-38, read-out: EC50 HRV1B. The gist of the method: as §1
Data set [3] relates to HRV51. Description: Cell-based inhibition assay. Particulars: Human rhinovirus sp., HRV51, WI-38, read-out: EC50 HRV51. The gist of the method:
as §1

The conditions of data set [4]: ref Dragovich et al., 1999; cited from earlier work.
For data set [5] the following is noted: cited from earlier work.
The subject of data set [6] is HRV strains. Conditions: read-out: EC50 against HRV strains; ref Patick et al., 2005; cited from earlier work.

As for `CCOC(=O)/C=C/[C@H](C[C@@H]1CCNC1=O)NC(=O)[C@@H](CC(=O)[C@@H](NC(=O)c1cc(C)on1)C(C)C)Cc1ccc(F)cc1` [AG7088], the EC50 was 0.01 ± 0.003 µM in data set [1], 0.02 ± 0.01 µM in data set [2] and 0.05 ± 0.03 µM in data set [3]. Further, the aqueous solubility entry in data set [4] is listed as “poor aqueous solubility”. Moreover, the oral bioavailability entry in data set [5] (ref Dragovich et al., 1999) is reported as “low oral bioavailability”.
Turning to `C#CC[C@@H](C(=O)N[C@H](/C=C/C(=O)OCC)C[C@@H]1CCNC1=O)n1cccc(NC(=O)c2cc(C)on2)c1=O` [Compound 1 (Patick et al., 2005)], the oral availability result in data set [5] (ref Patick et al., 2005) was “orally available”. Besides, the EC50 in data set [6] was under 0.1 µM.
For `Cc1cc(CCCOc2c(C)cc(-c3noc(C(F)(F)F)n3)cc2C)on1` [Plecornaril, Pleconaril], the half-maximal effective concentration (EC50) in data set [1] was determined as 0.6 ± 0.14 µM; in data set [2], 0.27 ± 0.18 µM; in data set [3], 0.07 ± 0.02 µM.
